From ChEMBL document CHEMBL3045565, “Microwave synthesis, characterization and bio-efficacy evaluation of novel chalcone based 6-carbethoxy-2-cyclohexen-1-one and 2H-indazol-3-ol derivatives” (Eur J Med Chem, 2013) come the findings set out here.

What all share (format): functional
Experiment [1] has as its system Radical scavenging activity. Description: Antioxidant activity assessed as DPPH free radical scavenging activity at 500 ug/mL after 20 min by UV-Vis spectrophotometric analysis. Put shortly:
(§1)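 DPPH radical scavenging: samples were held at room temperature for 20 min in the dark, and absorbance was read at 517 nm. The control contained DMSO without compound, and methanol was used for baseline correction. Scavenging percentage was calculated from the absorbances.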
Background: The DPPH test is a chemical assay of radical scavenging.

Experiment [2] has as its system Radical scavenging activity. Put plainly: Antioxidant activity assessed as DPPH free radical scavenging activity at 60 ug/mL after 20 min by UV-Vis spectrophotometric analysis. The method, boiled down: as §1
The test system of experiment [3] is Radical scavenging activity. Description: Antioxidant activity assessed as DPPH free radical scavenging activity at 300 ug/mL after 20 min by UV-Vis spectrophotometric analysis. Put shortly: as §1
Experiment [4] deals with Radical scavenging activity. Description: Antioxidant activity assessed as DPPH free radical scavenging activity at 100 ug/mL after 20 min by UV-Vis spectrophotometric analysis. Put shortly:
as §1

The subject of the next experiment is Staphylococcus aureus. Description: Antibacterial activity against Staphylococcus aureus MTCC 3160 assessed as growth inhibition at 100 ug/disk after 24 hr by disk diffusion method. Particulars: MTCC 3160, 24 h, read-out: DIZ. Put shortly:
(§2)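 Disk diffusion on nutrient agar. Strains kept on NA slants at 37 °C and subcultured in nutrient broth before testing. A log-phase culture was spread on solidified medium, and sterile disks were loaded with compound from DMSO stock. DMSO served as control, with commercial antibiotics for reference. Plates ran 24 h at 37 °C, and inhibition zones (mm) were read in quadruplicate.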
Background: In agar diffusion tests the substance spreads into inoculated agar from a disc or well.

The subject of another experiment is Klebsiella pneumoniae. Put plainly: Antibacterial activity against Klebsiella pneumoniae MTCC 7028 assessed as growth inhibition at 100 ug/disk after 24 hr by disk diffusion method. The following applies: MTCC 7028, 24 h, read-out: DIZ. Put shortly: as §2
Experiment [5] has as its system Radical scavenging activity. Description: Antioxidant activity assessed as DPPH free radical scavenging activity after 20 min by UV-Vis spectrophotometric analysis. More on the design: concentration or dose not given beside the values. Put shortly: as §1
The next experiment deals with Bacillus thuringiensis. Put plainly: Antibacterial activity against Bacillus thuringiensis MTCC 6941 assessed as growth inhibition at 100 ug/disk after 24 hr by disk diffusion method. Particulars: MTCC 6941, 24 h, read-out: DIZ. The method, boiled down:
as §2

A further experiment concerns Xanthomonas oryzae. Put plainly: Antibacterial activity against Xanthomonas oryzae ITCC B-47 assessed as as growth inhibition at 100 ug/disk after 24 hr by disk diffusion method. Particulars: ITCC B-47, 24 h, read-out: DIZ.
The test system of experiment [6] is Radical scavenging activity. Put plainly: Antioxidant activity assessed as DPPH free radical scavenging activity at 400 ug/mL after 20 min by UV-Vis spectrophotometric analysis. The method, boiled down:
as §1

Another experiment deals with Rhizoctonia solani. Put plainly: Antifungal activity against Rhizoctonia solani ITCC 5563 by food poisoning method. The method, boiled down:
(§3)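 Poisoned food technique on PDA at several concentrations. A 5 mm mycelial plug from the growing edge of a 2-week-old colony was placed inoculum-side down at the plate centre. Plates incubated at 27 °C until control growth was nearly complete. Colony diameter measured, percent inhibition calculated against control, LC50 derived. Four replicates per treatment.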

The subject of experiment [7] is Radical scavenging activity. Description: Antioxidant activity assessed as DPPH free radical scavenging activity at 200 ug/mL after 20 min by UV-Vis spectrophotometric analysis. Put shortly: as §1
The test system of experiment [8] is Radical scavenging activity. Description: Antioxidant activity assessed as DPPH free radical scavenging activity at 20 ug/mL after 20 min by UV-Vis spectrophotometric analysis. Put shortly: as §1
A further experiment relates to Bacillus pumilus. Put plainly: Antibacterial activity against Bacillus pumilus MTCC 2466 assessed as growth inhibition at 100 ug/disk after 24 hr by disk diffusion method. Particulars: MTCC 2466, 24 h, read-out: DIZ. The method, boiled down:
as §2

Experiment [9] concerns Radical scavenging activity. Description: Antioxidant activity assessed as DPPH free radical scavenging activity at 40 ug/mL after 20 min by UV-Vis spectrophotometric analysis. The method, boiled down:
as §1

Another experiment deals with Pseudomonas aeruginosa. Description: Antibacterial activity against Pseudomonas aeruginosa MTCC 2581 assessed as growth inhibition at 100 ug/disk after 24 hr by disk diffusion method. Particulars: MTCC 2581, 24 h, read-out: DIZ. The method, boiled down: as §2
The subject of another experiment is Dickeya chrysanthemi. Description: Antibacterial activity against Erwinia chrysanthemi ITCC B-40 assessed as as growth inhibition at 100 ug/disk after 24 hr by disk diffusion method. Particulars: ITCC B-40, 24 h, read-out: DIZ. Put shortly:
as §2

Experiment [10] deals with Radical scavenging activity. Description: Antioxidant activity assessed as DPPH free radical scavenging activity at 80 ug/mL after 20 min by UV-Vis spectrophotometric analysis. The method, boiled down:
as §1

The subject of a further experiment is Athelia rolfsii. Description: Antifungal activity against Athelia rolfsii ITCC 6181 by food poisoning method. The following applies: Agroathelia rolfsii. Put shortly: as §3
Experiment [11] has as its system Radical scavenging activity. Description: Antioxidant activity assessed as DPPH free radical scavenging activity at 10 ug/mL after 20 min by UV-Vis spectrophotometric analysis. The method, boiled down:
as §1

≈ marks a conversion by molar mass, not a printed value.

The IC50 is the concentration that gives 50% inhibition. The LC50 is the concentration that kills 50% of the test population. Consider `Cc1ccc(C2CC(c3ccccc3)=Cc3n[nH]c(O)c32)cc1` (configuration not stated), for which the Activity in experiment [1] amounted to 85.7%; in experiment [2] it was 35.1%; in [3], 81.8%; in experiment [4], 41.2%; in experiment [5] it was 18.2%; in [6], 85.7%. Also, the Activity in [7] is 69.9%; in experiment [8], 14.5%; in experiment [9] it was 18.2%; in experiment [10], 36.4%; in experiment [11], 9.2%. Also, the zone of inhibition at 100 µg/disc in the experiment on Staphylococcus aureus stood at 5 mm; in the experiment with Klebsiella pneumoniae, 0 mm; in the experiment on Bacillus thuringiensis, 0 mm; in the experiment with Xanthomonas oryzae, 0 mm; in the experiment on Bacillus pumilus it was 0 mm; with Pseudomonas aeruginosa it was 10 mm. Moreover, in the experiment with Dickeya chrysanthemi, the zone of inhibition at 100 µg/disc amounted to 0 mm. Also, the IC50 in [5] amounted to 106.62 µg/mL (≈ 353 µM). Further, the 50% lethal concentration (LC50) in the experiment on Rhizoctonia solani is 745 µg/mL (≈ 2460 µM); with Athelia rolfsii, 922 µg/mL (≈ 3050 µM).
`COc1ccc(C2CC(c3ccc(Cl)cc3)=Cc3n[nH]c(O)c32)cc1` (configuration not stated): the Activity in experiment [1] came out at 90%; in experiment [2], 68.7%; in experiment [3] it was 89.7%; in [4], 89.9%; in experiment [5], 43.2%; in [6], 89.8%. The Activity in experiment [7] is 91.2%; in experiment [8], 21.7%; in [9], 43.2%; in experiment [10], 86.4%; in [11], 13.9%. Moreover, the zone of inhibition at 100 µg/disc in the experiment with Staphylococcus aureus, in the experiment with Klebsiella pneumoniae, in the experiment on Bacillus thuringiensis, with Xanthomonas oryzae, in the experiment with Bacillus pumilus and in the experiment on Pseudomonas aeruginosa was 0 mm each time. Moreover, the zone of inhibition at 100 µg/disc with Dickeya chrysanthemi came to 0 mm. Further, in [5], the IC50 was 42.34 µg/mL (≈ 120 µM). Also, the figures for the LC50 in the experiment with Rhizoctonia solani and with Athelia rolfsii were 587 µg/mL (≈ 1660 µM) and 941 µg/mL (≈ 2670 µM), respectively.
For `O=[N+]([O-])c1cccc(C2CC(c3ccc(F)cc3)=Cc3n[nH]c(O)c32)c1` (configuration not stated), the Activity in experiment [1] came to 91.1%; in [2] it was 86.4%; in experiment [3], 90.5%; in experiment [4], 90.8%; in [5], 67.9%; in experiment [6], 90.9%. For the same molecule, the Activity in [7] amounted to 92.3%; in [8] it was 35.9%; in experiment [9], 67.9%; in experiment [10], 90.1%; in experiment [11], 22.6%. The zone of inhibition at 100 µg/disc in the experiment with Staphylococcus aureus, in the experiment with Klebsiella pneumoniae, in the experiment with Bacillus thuringiensis, with Xanthomonas oryzae, with Bacillus pumilus and with Pseudomonas aeruginosa was 0 mm throughout. In addition, in the experiment on Dickeya chrysanthemi, the zone of inhibition at 100 µg/disc was 0 mm. In experiment [5], the concentration for half-maximal inhibition (IC50) is 19.81 µg/mL (≈ 56.4 µM). For the same molecule, the values for the LC50 in the experiment on Rhizoctonia solani and in the experiment with Athelia rolfsii were 528 µg/mL (≈ 1500 µM) and 796 µg/mL (≈ 2270 µM), respectively.
In the case of `COc1cc(C2CC(c3ccc(C)cc3)=Cc3n[nH]c(O)c32)cc(OC)c1OC` (configuration not stated), the Activity stood at 90.6% in experiment [1]; 79.3% in experiment [2]; 90.2% in experiment [3]; 90.8% in experiment [4]; 56.9% in [5]; 90.3% in experiment [6]. The Activity worked out at 91.8% in [7]; 26.4% in experiment [8]; 56.9% in [9]; 89.9% in experiment [10]; 15% in [11]. Also, the zone of inhibition at 100 µg/disc in the experiment with Staphylococcus aureus, in the experiment with Klebsiella pneumoniae, in the experiment with Bacillus thuringiensis, in the experiment with Xanthomonas oryzae, in the experiment with Bacillus pumilus and in the experiment with Pseudomonas aeruginosa was 0 mm each time. In addition, the zone of inhibition at 100 µg/disc in the experiment on Dickeya chrysanthemi amounted to 0 mm. In experiment [5], the IC50 amounted to 29.7 µg/mL (≈ 75.7 µM). The results for the 50% lethal concentration (LC50) with Rhizoctonia solani and in the experiment with Athelia rolfsii were 738 µg/mL (≈ 1880 µM) and 1170 µg/mL (≈ 2990 µM), respectively.
Turning to `COc1ccc(C2=Cc3n[nH]c(O)c3C(c3ccc(OC)c(OC)c3)C2)cc1` (configuration not stated), the Activity in experiment [1] stood at 90.8%; in [2] it was 85.8%; in experiment [3], 90.4%; in [4] it was 91.4%; in experiment [5], 65.3%; in experiment [6], 90.5%. The Activity in experiment [7] was 92.1%; in [8], 29.2%; in [9], 65.3%; in experiment [10], 90%; in experiment [11] it was 17.7%. In addition, the zone of inhibition at 100 µg/disc in the experiment on Staphylococcus aureus, in the experiment with Klebsiella pneumoniae, with Bacillus thuringiensis, in the experiment on Xanthomonas oryzae, with Bacillus pumilus and in the experiment with Pseudomonas aeruginosa was 0 mm each time. Besides, in the experiment with Dickeya chrysanthemi, the zone of inhibition at 100 µg/disc was 0 mm. Also, in experiment [5], the IC50 was found to be 23.94 µg/mL (≈ 63.3 µM). The values for the LC50 with Rhizoctonia solani and in the experiment on Athelia rolfsii were 1030 µg/mL (≈ 2730 µM) and 1240 µg/mL (≈ 3280 µM), respectively.
Take `COc1ccc(C2CC(c3ccc4c(c3)OCO4)=Cc3n[nH]c(O)c32)cc1` (configuration not stated): the Activity in [1] was found to be 90.1%; in [2], 84.2%; in [3] it was 89.8%; in experiment [4], 90.7%; in [5], 56.1%; in experiment [6], 89.9%. The Activity in experiment [7] was 91.9%; in [8], 30.4%; in experiment [9], 56.1%; in experiment [10], 89.5%; in experiment [11], 19%. Moreover, the zone of inhibition at 100 µg/disc with Staphylococcus aureus, with Klebsiella pneumoniae, with Bacillus thuringiensis, with Xanthomonas oryzae, in the experiment with Bacillus pumilus and in the experiment on Pseudomonas aeruginosa was 0 mm each time. The zone of inhibition at 100 µg/disc in the experiment with Dickeya chrysanthemi came to 0 mm. In experiment [5], the IC50 is 25.2 µg/mL (≈ 69.5 µM). Further, the LC50 was determined as 643 µg/mL (≈ 1770 µM) in the experiment with Rhizoctonia solani and 897 µg/mL (≈ 2480 µM) in the experiment with Athelia rolfsii.
For `COc1ccc(C2CC(c3ccccc3)=Cc3n[nH]c(O)c32)cc1` (configuration not stated), the Activity came to 90.2% in [1]; 79.7% in experiment [2]; 89.7% in [3]; 89% in experiment [4]; 50.2% in experiment [5]; 88.9% in experiment [6]. Also, the Activity in experiment [7] turned out to be 91.8%; in experiment [8] it was 30.6%; in [9], 50.3%; in [10], 88.4%; in experiment [11], 16.8%. For the same molecule, the zone of inhibition at 100 µg/disc in the experiment with Staphylococcus aureus, with Klebsiella pneumoniae, with Bacillus thuringiensis, with Xanthomonas oryzae, in the experiment on Bacillus pumilus and with Pseudomonas aeruginosa was 0 mm each time. Moreover, the zone of inhibition at 100 µg/disc in the experiment with Dickeya chrysanthemi was determined as 0 mm. For the same molecule, the IC50 in experiment [5] was found to be 29.62 µg/mL (≈ 93 µM). The LC50 in the experiment with Rhizoctonia solani came to 718 µg/mL (≈ 2260 µM); with Athelia rolfsii, 713 µg/mL (≈ 2240 µM).
